Data as given in ChEMBL document CHEMBL1137663, “Evaluation of tigecycline penetration into colon wall tissue and epithelial lining fluid using a population pharmacokinetic model and Monte Carlo simulation” (Antimicrob Agents Chemother, 2007).

Assays:
[1] = AUC (0 to 24 hrs) in human epithelial lining fluid at 5th AUC percentile curve; format: ADME, tissue-based; set-up: time < 24 hr
In short: (§1)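 Study 1: 100-mg i.v. loading dose, then 50 mg i.v. every 12 h through day 4 (seven 30-min infusions). Drug was measured in BAL fluid by LC-MS/MS. ELF concentration was derived by urea dilution, using BAL and serum urea drawn at bronchoscopy. Values were comodeled with serum data in a population model, and Monte Carlo simulation gave steady-state AUC0-24 percentiles.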

[2] = Volume of distribution in human colon wall tissue; format: ADME, organism-based
In short: (§2)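 Serum, ELF and colon wall concentrations were fitted simultaneously in BigNPAG. One specific-volume term estimated all tissue compartment volumes. Individual Bayesian estimates were obtained with the population-of-one utility.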

[3] = Penetration ratio, ratio of AUC (0 to 24 hrs) for human epithelial lining fluid to AUC (0 to 24 hrs) for human serum at 95th AUC percentile curve; format: ADME, tissue-based
In short: (§3)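 Penetration was expressed as steady-state tissue (colon wall or ELF) AUC0-24 divided by serum AUC0-24. AUCs came from the population model, by direct simulation with the mean parameter vector and by Monte Carlo simulation using the parameter distribution.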

[4] = Penetration ratio, ratio of AUC (0 to 24 hrs) for human colon wall tissue to AUC (0 to 24 hrs) for human serum at 75th AUC percentile curve; format: ADME; in short: as §3
[5] = Penetration ratio, ratio of AUC (0 to 24 hrs) for human epithelial lining fluid to AUC (0 to 24 hrs) for human serum at 5th AUC percentile curve; format: ADME, tissue-based; in short: as §3
[6] = AUC (0 to 24 hrs) in human epithelial lining fluid at 95th AUC percentile curve; format: ADME, tissue-based; set-up: time < 24 hr; in short: as §1
[7] = AUC (0 to 24 hrs) in human epithelial lining fluid at 25th AUC percentile curve; format: ADME, tissue-based; set-up: time < 24 hr; in short: as §1
[8] = AUC (0 to 24 hrs) in human colon wall tissue at 25th AUC percentile curve; format: ADME, tissue-based; set-up: time < 24 hr
In short: (§4)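 Study 2: a single 100-mg i.v. dose was infused over about 30 min. Colon wall was collected about 4, 8, 12 or 24 h after the infusion started. Tissue (0.20-g aliquot) was homogenized with deuterated internal standard in acetonitrile, then assayed by LC-MS/MS. Data were comodeled with serum from all five studies in BigNPAG. Monte Carlo simulation gave steady-state AUC0-24 percentiles.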

[9] = Penetration ratio, ratio of AUC (0 to 24 hrs) for human colon wall tissue to AUC (0 to 24 hrs) for human serum at 5th AUC percentile curve; format: ADME; in short: as §3
[10] = AUC (0 to 24 hrs) in human serum at 50th AUC percentile curve; format: ADME, cell-free; set-up: time < 24 hr
In short: (§5)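 Serum came from five studies. Study 1: serial samples over 24 h after the last of seven i.v. doses. Study 2: samples after a single 100-mg infusion. Studies 3-5: patients on 100 mg then 50 mg q12h for 5-14 days, sampled predose, at end of infusion, and at 3 and 6 h. Assay was LC-MS/MS. Population modeling plus Monte Carlo simulation gave steady-state AUC0-24 percentiles.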

[11] = Penetration ratio, ratio of AUC (0 to 24 hrs) for human colon wall tissue to AUC (0 to 24 hrs) for human serum at 95th AUC percentile curve; format: ADME; in short: as §3
[12] = Protein binding in human serum; format: ADME, cell-free; settings: read-out: PB (converted)
[13] = AUC (0 to 24 hrs) in human serum at 75th AUC percentile curve; format: ADME, cell-free; set-up: time < 24 hr; in short: as §5
[14] = Clearance in human serum; format: ADME, organism-based; in short: as §2
[15] = AUC (0 to 24 hrs) in human colon wall tissue at 50th AUC percentile curve; format: ADME, tissue-based; set-up: time < 24 hr; in short: as §4
[16] = AUC (0 to 24 hrs) in human epithelial lining fluid at 50th AUC percentile curve; format: ADME, tissue-based; set-up: time < 24 hr; in short: as §1
[17] = Volume of distribution in human serum; format: ADME, organism-based; in short: as §2
[18] = Penetration ratio, ratio of AUC (0 to 24 hrs) for human colon wall tissue to AUC (0 to 24 hrs) for human serum at 25th AUC percentile curve; format: ADME; in short: as §3
[19] = AUC (0 to 24 hrs) in human serum at 5th AUC percentile curve; format: ADME, cell-free; set-up: time < 24 hr; in short: as §5
[20] = AUC (0 to 24 hrs) in human serum at 95th AUC percentile curve; format: ADME, cell-free; set-up: time < 24 hr; in short: as §5
[21] = Volume of distribution in human lung; format: ADME, organism-based; in short: as §2
[22] = AUC (0 to 24 hrs) in human colon wall tissue at 95th AUC percentile curve; format: ADME, tissue-based; set-up: time < 24 hr; in short: as §4
[23] = AUC (0 to 24 hrs) in human serum at 25th AUC percentile curve; format: ADME, cell-free; set-up: time < 24 hr; in short: as §5
[24] = Penetration ratio, ratio of AUC (0 to 24 hrs) for human colon wall tissue to AUC (0 to 24 hrs) for human serum at 50th AUC percentile curve; format: ADME; in short: as §3
[25] = AUC (0 to 24 hrs) in human epithelial lining fluid at 75th AUC percentile curve; format: ADME, tissue-based; set-up: time < 24 hr; in short: as §1
[26] = AUC (0 to 24 hrs) in human colon wall tissue at 75th AUC percentile curve; format: ADME, tissue-based; set-up: time < 24 hr; in short: as §4
[27] = Penetration ratio, ratio of AUC (0 to 24 hrs) for human epithelial lining fluid to AUC (0 to 24 hrs) for human serum at 75th AUC percentile curve; format: ADME, tissue-based; in short: as §3
[28] = Penetration ratio, ratio of AUC (0 to 24 hrs) for human epithelial lining fluid to AUC (0 to 24 hrs) for human serum at 50th AUC percentile curve; format: ADME, tissue-based; in short: as §3
[29] = Penetration ratio, ratio of AUC (0 to 24 hrs) for human epithelial lining fluid to AUC (0 to 24 hrs) for human serum at 25th AUC percentile curve; format: ADME, tissue-based; in short: as §3
[30] = AUC (0 to 24 hrs) in human colon wall tissue at 5th AUC percentile curve; format: ADME, tissue-based; set-up: time < 24 hr; in short: as §4

CN(C)c1cc(NC(=O)CNC(C)(C)C)c(O)c2c1C[C@H]1C[C@H]3[C@H](N(C)C)C(O)=C(C(N)=O)C(=O)[C@@]3(O)C(O)=C1C2=O [TIGECYCLINE]
AUC(0-t) at 24 h [1]: 4.3 µg·h/mL | Vd [2]: 50.5 L | Kp [3]: 5.23 | Kp [4]: 3.91 | Kp [5]: 0.561 | AUC(0-t) at 24 h [6]: 32.4 µg·h/mL | AUC(0-t) at 24 h [7]: 5.19 µg·h/mL | AUC(0-t) at 24 h [8]: 6.44 µg·h/mL | Kp [9]: 0.16 | AUC(0-t) at 24 h [10]: 6.16 µg·h/mL | Kp [11]: 199 | fraction unbound [12]: 0.29 | AUC(0-t) at 24 h [13]: 8.72 µg·h/mL | clearance [14]: 243 mL/min | AUC(0-t) at 24 h [15]: 15.6 µg·h/mL | AUC(0-t) at 24 h [16]: 9.03 µg·h/mL | Vd [17]: 30.9 L | Kp [18]: 0.683 | AUC(0-t) at 24 h [19]: 4.84 µg·h/mL | AUC(0-t) at 24 h [20]: 18.5 µg·h/mL | Vd [21]: 35.2 L | AUC(0-t) at 24 h [22]: 3370 µg·h/mL | AUC(0-t) at 24 h [23]: 5.09 µg·h/mL | Kp [24]: 1.73 | AUC(0-t) at 24 h [25]: 22.3 µg·h/mL | AUC(0-t) at 24 h [26]: 30.4 µg·h/mL | Kp [27]: 2.45 | Kp [28]: 1.15 | Kp [29]: 0.823 | AUC(0-t) at 24 h [30]: 1.65 µg·h/mL
